Measured values from ChEMBL document CHEMBL4732076, “Design, synthesis and bioevaluation of inhibitors targeting HSP90-CDC37 protein-protein interaction based on a hydrophobic core” (Eur J Med Chem, 2021).
The source made the active and inactive calls. No cut-off for these calls is given here.

Experiments:
Heat shock protein HSP90 [1] = biological target: T1, Heat shock protein HSP90 (Homo sapiens, UniProt P07900+P08238); assay: Binding affinity to recombinant human N-terminal truncated HSP90 (9 to 236 residues) expressed in Escherichia coli BL21 (DE3) assessed as on rate constant by biolayer interferometry assay
HCT-116 [2] = assay: Antiproliferative activity against human HCT-116 cells assessed as reduction in cell viability incubated for 72 hrs by MTT assay; assay type: functional, cell-based
Method in brief: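 HCT116 cells in RPMI 1640 with 10% FBS, 37 °C, 5% CO2. Seeded at 3000–5000 cells/well and left 24 h, then exposed to serial compound dilutions for 72 h. Proliferation read by MTT kit using the standard protocol.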

Heat shock protein HSP90 [3] = biological target: T1, Heat shock protein HSP90; assay: Binding affinity to recombinant human N-terminal truncated HSP90 (9 to 236 residues) expressed in Escherichia coli BL21 (DE3) assessed as off rate constant by biolayer interferometry assay
Heat shock protein HSP90 [4] = biological target: T1, Heat shock protein HSP90; assay: Binding affinity to recombinant human N-terminal truncated HSP90 (9 to 236 residues) expressed in Escherichia coli BL21 (DE3) assessed as dissociation rate constant by biolayer interferometry assay
Heat shock protein HSP90 [5] = biological target: T1, Heat shock protein HSP90; assay: Inhibition of HSP90 (unknown origin) at 100 uM measured after 1.5 hrs in presence of ATP by spectrophotometry relative to control; assay type: protein assay
Heat shock protein HSP90 [6] = biological target: T1, Heat shock protein HSP90; assay: Binding affinity to HSP90 in human HCT-116 cells assessed as increase in thermal stability at 5 uM incubated for 12 hrs at 35 to 65 degC by […]; assay type: cell-based
Method in brief: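 HCT116 cells at ~90% confluence treated with 5 μM compound or DMSO for 12 h, then washed and resuspended in PBS. Aliquots heated 3 min across 35–65 °C, freeze-thawed three times in liquid nitrogen and centrifuged. Soluble HSP90 and CDC37 detected by Western blot. Three independent experiments.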

HCT-116 [7] = assay: Inhibition of HSP90/CDC37 interaction in human HCT-116 cells assessed as downregulation of CDK4 incubated for 12 hrs by Western blot analysis; assay type: cell-based; conditions: dose 1-10 µM
Method in brief: (§1)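 HCT116 cells treated with 0, 1, 5 and 10 μM compound for 12 h. Whole-cell levels of HSP90, HSP70, CDC37, CDK4, CDK6, cyclin D1, p21 and p27 measured by Western blot, with β-actin as loading control. Three independent experiments.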

HCT-116 [8] = assay: Induction of cell cycle arrest in human HCT-116 cells assessed as increase in accumulation at G0/G1 phase at 1 to 10 uM incubated for 24 hrs by propidium iodide staining based flow cytometric analysis; assay type: functional; conditions: dose 1-10 µM
Method in brief: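 HCT116 cells exposed to 0, 1, 5 and 10 μM compound for 24 h. Fixed in 75% ethanol overnight at 4 °C, treated with RNase I (50 μg/mL) in PBS for 30 min at 37 °C, then stained with propidium iodide (50 μg/mL) for 15 min. Cell-cycle phases measured by flow cytometry.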

HCT-116 [9] = assay: Inhibition of HSP90/CDC37 interaction in human HCT-116 cells assessed as downregulation of Cyclin D1 at 1 to 10 uM incubated for 12 hrs by Western blot analysis; conditions: dose 1-10 µM
HCT-116 [10] = assay: Antitumor activity against human HCT-116 cells xenografted in BALB/c mouse assessed as reduction in tumor volume administered orally for 37 days and measured on day 37; assay type: functional; conditions: dose 10-20 mg/kg, time 37.0 day
Method in brief: (§2)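 HCT116 cells (1×10^7) mixed 3:1 with Matrigel and injected into the flank of 6-week-old BALB/c nude mice, randomized into groups. Dosing started at mean tumor volume 125 mm³: daily oral doses of 10 or 20 mg/kg in 0.9% saline with 5% DMSO, for 37 days. Tumor volume measured daily by calipers as length×width²/2; body weight recorded every 1–4 days. n = 6, mean ± SD.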

HCT-116 [11] = assay: Inhibition of HSP90/CDC37 interaction in human HCT-116 cells assessed as downregulation of CDK6 incubated for 12 hrs by Western blot analysis; assay type: cell-based; conditions: dose 1-10 µM; method in brief: as §1
HCT-116 [12] = assay: Inhibition of HSP90/CDC37 interaction in human HCT-116 cells assessed as downregulation of HSP70 at 1 to 10 uM incubated for 12 hrs by Western blot analysis; conditions: dose 1-10 µM
HCT-116 [13] = assay: Antitumor activity against human HCT-116 cells xenografted in BALB/c mouse assessed as reduction in tumor at 10 to 20 mg/kg, po administered for 37 days and measured on day 37 by H and E staining based immunohistochemistry analysis; assay type: functional, organism-based; conditions: dose 10-20 mg/kg, time 37.0 day
HCT-116 [14] = assay: Inhibition of HSP90/CDC37 interaction in human HCT-116 cells assessed as reduction in CDK4 expression at 1 to 10 uM incubated for 12 hrs by immunoprecipitation based Western blot analysis; assay type: cell-based; conditions: dose 1-10 µM
Method in brief: (§3)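 HCT116 cells at ~90% confluence given compound (0, 1, 5, 10 μM) or DMSO for 12 h. Lysed 1 h on ice in RIPA buffer (50 mM Tris, 150 mM NaCl, 1% NP-40, protease inhibitors, pH 7.4), then spun 15 min at 4 °C. HSP90 immunoprecipitated with protein A/G magnetic beads over 3 h. Beads washed five times; blots probed for HSP90, CDC37 and CDK4.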

Mus musculus [15] = assay: In vivo inhibition of HSP90/[…] interaction in BALB/c mouse xenografted with human HCT-116 cells assessed as reduction in CDK4 level administered orally for 37 days and measured on day 37 by […] immunohistochemistry analysis; assay type: functional, organism-based; conditions: dose 10-20 mg/kg, time 37.0 day
[16] = Toxicity in BALB/c mouse xenografted with human HCT-116 cells assessed as effect on body weight at 10 to 20 mg/kg, po administered and observed for 37 days; assay type: organism-based; conditions: in vivo, 888 h, dose 10-20 mg/kg, time 37 day; method in brief: as §2
HCT-116 [17] = assay: Inhibition of HSP90/CDC37 interaction in human HCT-116 cells assessed as upregulation of p21/p27 at 1 to 10 uM incubated for 12 hrs by Western blot analysis; conditions: dose 1-10 µM
HCT-116 [18] = assay: Inhibition of HSP90/CDC37 interaction in human HCT-116 cells for 12 hrs by immunoprecipitation based Western blot analysis; assay type: cell-based; conditions: dose 1-10 µM; method in brief: as §3
Mus musculus [19] = assay: In vivo inhibition of HSP90/[…] interaction in BALB/c mouse xenografted with human HCT-116 cells assessed as reduction in CDK4 level at 20 mg/kg, po administered for 37 days and measured on day 37 by […] immunohistochemistry analysis; assay type: functional, organism-based; conditions: time 37.0 day
HCT-116 [20] = assay: Antitumor activity against human HCT-116 cells xenografted in BALB/c mouse assessed as reduction in tumor volume at 20 mg/kg, po administered for 37 days and measured on day 37; assay type: functional, organism-based; conditions: time 37.0 day; method in brief: as §2
[21] = Toxicity in BALB/c mouse xenografted with human HCT-116 cells assessed as effect on body weight at 20 mg/kg, po administered and observed for 37 days; assay type: organism-based; conditions: in vivo, 888 h, time 37 day; method in brief: as §2
[22] = Homo sapiens, HCT-116, 72 h, read-out: IC50

Structure (SMILES) | K (Heat shock protein HSP90 [1]) | IC50 (HCT-116 [2]; [22]) | K (Heat shock protein HSP90 [3]) | Kd (Heat shock protein HSP90 [4]) | further results
O=S(=O)(Nc1ccc(Nc2ccnc(N3CCNCC3)n2)cc1)c1ccc(Br)cc1 | inactive | 1.35 µM | inactive |  | 
O=S(=O)(Nc1ccc(Nc2ccnc(N3CCNCC3)n2)cc1)c1ccc(Cl)cc1 | inactive | 11.1 µM | inactive |  | 
CC(C)c1ccc(S(=O)(=O)Nc2ccc(Nc3ccnc(N4CCNCC4)n3)cc2)cc1.Cl |  | > 20 µM |  | > 100 µM | 
Cl.O=S(=O)(Nc1ccc(Nc2ccnc(N3CCNCC3)n2)cc1)c1ccc2c(c1)CCC2 | 3.54 10^4/Ms | 13.4 µM | 0.337 s⁻¹ | 9.52 µM | 
O=S(=O)(Nc1ccc(Nc2ccnc(N3CCNCC3)n2)cc1)c1ccc(OC(F)(F)F)cc1 | inactive | > 20 µM | inactive |  | 
CCCc1ccc(S(=O)(=O)Nc2ccc(Nc3ccnc(N4CCNCC4)n3)cc2)cc1.Cl | 3.17 10^3(1/Ms) | 19.3 µM | 0.0366 s⁻¹ | 11.5 µM | 
Cc1ccc(S(=O)(=O)Nc2ccc(Nc3ccnc(N4CCNCC4)n3)cc2)cc1 | inactive | > 20 µM | inactive |  | 
Cl.Cn1cnc(S(=O)(=O)Nc2ccc(Nc3ccnc(N4CCNCC4)n3)cc2)c1 | inactive |  | inactive |  | IC50 (HCT-116 [2]; hct-116): Not Active
COc1cc(S(=O)(=O)Nc2ccc(Nc3ccnc(N4CCNCC4)n3)cc2)c(C)cc1C.Cl |  | > 50 µM |  | >= 20 uM | inhibition (Heat shock protein HSP90 [5]): 56%
O=S(=O)(Nc1ccc(Nc2ccnc(N3CCNCC3)n2)cc1)c1ccc(F)cc1 | inactive | > 20 µM | inactive |  | 
N#Cc1ccc(S(=O)(=O)Nc2ccc(Nc3ccnc(N4CCNCC4)n3)cc2)cc1 | inactive | > 20 µM | inactive |  | 
Cl.O=S(=O)(Nc1ccc(Nc2ccnc(N3CCNCC3)n2)cc1)c1ccc2c(c1)CCO2 | 3.02 10^3(1/Ms) | 5.82 µM | 0.0321 s⁻¹ | 10.6 µM | 
CCc1ccc(S(=O)(=O)Nc2ccc(Nc3ccnc(N4CCNCC4)n3)cc2)cc1 | inactive | > 20 µM | inactive |  | 
CCCCc1ccc(S(=O)(=O)Nc2ccc(Nc3ccnc(N4CCNCC4)n3)cc2)cc1.Cl | 1.04 10^4/Ms | 7.5 µM | 0.121 s⁻¹ | 11.6 µM | 
O=S(=O)(Nc1ccc(Nc2ccnc(N3CCNCC3)n2)cc1)c1ccc(Oc2ccccc2)cc1 | inactive | > 20 µM | inactive |  | 
Cl.O=S(=O)(Nc1ccc(Nc2ccnc(N3CCNCC3)n2)cc1)c1ccc(-c2ccccc2)cc1 | 6.1 10^3(1/Ms) | 13.7 µM | 0.112 s⁻¹ | 18.4 µM | 
CCCCCc1ccc(S(=O)(=O)Nc2ccc(Nc3ccnc(N4CCNCC4)n3)cc2)cc1.Cl |  | 16.7 µM |  | > 100 µM | 
CC(C)c1cc(C(C)C)c(S(=O)(=O)Nc2ccc(Nc3ccnc(N4CCNCC4)n3)cc2)c(C(C)C)c1 | inactive | > 20 µM | inactive |  | 
Cc1c(C)c(S(=O)(=O)Nc2ccc(Nc3ccnc(N4CCNCC4)n3)cc2)c(C)c2c1OC(C)(C)C2.Cl | 2.03 10^4/Ms | 6.34 µM | 0.112 s⁻¹ | 5.52 µM | Activity (Heat shock protein HSP90 [6]): Active; inhibition (HCT-116 [7]): Dose-dependent effect; Activity (HCT-116 [8]): Active; inhibition (HCT-116 [9]): Active; Activity (HCT-116 [10]): Dose-dependent effect; inhibition (HCT-116 [11]): Dose-dependent effect; inhibition (HCT-116 [12]): inactive; Activity (HCT-116 [13]): Active; inhibition (HCT-116 [14]): Active; inhibition (Mus musculus [15]): Dose-dependent effect; Activity [16]: Non-Toxic; inhibition (HCT-116 [17]): Active; inhibition (HCT-116 [18]): Dose-dependent effect
O=S(=O)(Nc1ccc(Nc2ccnc(N3CCNCC3)n2)cc1)c1cccs1 | inactive | > 20 µM | inactive |  | 
Cc1cc(C)c(S(=O)(=O)N(CC(=O)O)c2ccc(Nc3ccnc(N4CCNCC4)n3)cc2)c(C)c1 |  |  |  |  | inhibition (Mus musculus [19]): Active; Activity (HCT-116 [20]): Active; Activity [21]: Non-Toxic
CCOC(=O)c1ccc(S(=O)(=O)Nc2ccc(Nc3ccnc(N4CCNCC4)n3)cc2)cc1.Cl | 3.55 10^4/Ms | 16.4 µM | 0.182 s⁻¹ | 5.13 µM | 
O=S(=O)(Nc1ccc(Nc2ccnc(N3CCNCC3)n2)cc1)c1ccc(OCc2ccccc2)cc1 | inactive | 7.05 µM | inactive |  | 
